Experimental data as given in ChEMBL document CHEMBL1938394, “Time-dependent slowly-reversible inhibition of monoamine oxidase A by N-substituted 1,2,3,6-tetrahydropyridines” (Bioorg Med Chem, 2011).

How the values were obtained:
[1] = target: T1, Amine oxidase [flavin-containing] A (Homo sapiens, UniProt P21397); assay: Competitive inhibition of human recombinant MAO-A assessed as dissociation constant for enzyme-inhibitor complex by Lineweaver-Burk plot analysis
T1 sequence (P21397 whole entry): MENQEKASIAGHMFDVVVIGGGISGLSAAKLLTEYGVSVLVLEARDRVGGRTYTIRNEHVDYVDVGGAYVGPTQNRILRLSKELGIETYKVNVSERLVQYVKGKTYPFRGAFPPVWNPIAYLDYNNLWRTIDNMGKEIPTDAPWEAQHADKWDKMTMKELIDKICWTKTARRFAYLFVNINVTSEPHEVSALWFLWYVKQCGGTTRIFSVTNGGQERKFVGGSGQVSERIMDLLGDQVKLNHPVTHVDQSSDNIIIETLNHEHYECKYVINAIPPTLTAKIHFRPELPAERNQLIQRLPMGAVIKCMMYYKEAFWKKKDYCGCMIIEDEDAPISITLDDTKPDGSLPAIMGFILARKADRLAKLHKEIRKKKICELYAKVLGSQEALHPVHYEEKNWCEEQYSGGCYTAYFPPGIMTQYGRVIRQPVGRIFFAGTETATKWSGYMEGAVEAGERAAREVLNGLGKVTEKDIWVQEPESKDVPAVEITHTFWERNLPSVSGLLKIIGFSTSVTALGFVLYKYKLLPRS
Method in brief: (§1)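 Human recombinant MAO-A (0.005 mg/mL) in 0.1 M sodium phosphate pH 7.4 made isotonic with NaCl, 37 °C, 30 min. Initial oxidation rates at four kynuramine levels (50–150 µM) without or with four inhibitor concentrations (range per compound, 5–1000 µM). Ki from Lineweaver–Burk plots and replots by linear regression; triplicate.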

[2] = target: T1, Amine oxidase [flavin-containing] A; assay: Competitive inhibition of human recombinant MAO-A assessed as dissociation constant for enzyme-inhibitor-substrate complex by Lineweaver-Burk plot analysis; method in brief: as §1
Homo sapiens = organism: Homo sapiens; assay: Selectivity index, ratio of IC50 for human recombinant MAOB to IC50 for human recombinant MAOA
Method in brief: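 MAO-A (0.005 mg/mL; 150 μM kynuramine, 60 min, 37 °C, […]) and MAO-B (0.01 mg/mL; 1000 μM benzylamine, 30 min, 37 °C, perchloric acid stop, benzaldehyde by HPLC-UV at 254 nm) in isotonic 0.1 M phosphate pH 7.4. Inhibitor 0–7000 μM. IC50s from sigmoidal log curves in triplicate. SI = MAO-B IC50 / MAO-A IC50.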

[3] = target: T1, Amine oxidase [flavin-containing] A; assay: Inhibition of human recombinant MAOA expressed in insect cells assessed as oxidation of kynuramine substrate at 2 mM measured after additional enzyme added after 120 mins incubation; details: 2 h, 2000 µM
Method in brief: (§2)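 Recombinant human MAO-A incubated with kynuramine, with or without inhibitor. Product formation followed over time. A second equivalent of substrate (150 µM kynuramine) added at 90 min and fresh enzyme added at 120 min.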

[4] = target: T1, Amine oxidase [flavin-containing] A; assay: Inhibition of human recombinant MAOA expressed in insect cells assessed as oxidation of kynuramine substrate at 2 mM measured after additional substrate added after 90 mins incubation; details: 1.5 h; method in brief: as §2
[5] = target: T1, Amine oxidase [flavin-containing] A; assay: Inhibition of human recombinant MAOA expressed in insect cells using kynuramine substrate after 60 mins
[6] = target: T2, Amine oxidase [flavin-containing] B (Homo sapiens, UniProt P27338); assay: Inhibition of human recombinant MAOB expressed in insect cells using benzylamine hydrochloride as substrate after 30 mins
T2 sequence (P27338 whole entry): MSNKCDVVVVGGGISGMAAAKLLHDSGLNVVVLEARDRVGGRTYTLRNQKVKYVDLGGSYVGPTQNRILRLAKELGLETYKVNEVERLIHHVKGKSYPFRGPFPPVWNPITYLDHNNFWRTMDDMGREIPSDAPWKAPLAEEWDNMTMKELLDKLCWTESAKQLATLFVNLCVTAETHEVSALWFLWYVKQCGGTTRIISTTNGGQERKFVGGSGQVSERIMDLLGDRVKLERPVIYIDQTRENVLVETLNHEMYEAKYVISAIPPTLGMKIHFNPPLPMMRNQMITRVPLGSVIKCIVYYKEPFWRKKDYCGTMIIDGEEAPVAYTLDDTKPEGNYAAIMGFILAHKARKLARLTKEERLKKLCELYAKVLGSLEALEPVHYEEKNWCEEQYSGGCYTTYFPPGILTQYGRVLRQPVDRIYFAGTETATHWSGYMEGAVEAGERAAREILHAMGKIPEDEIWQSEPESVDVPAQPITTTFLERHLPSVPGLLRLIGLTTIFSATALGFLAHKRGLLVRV
Method in brief: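 Human recombinant MAO-B (0.01 mg/mL) in 0.1 M isotonic phosphate buffer pH 7.4, inhibitor 0–7000 µM, benzylamine 1000 µM final, 30 min at 37 °C. Stopped with perchloric acid; benzaldehyde measured by reverse-phase HPLC with UV 254 nm. IC50 from sigmoidal log dose–response fit; triplicate, mean ± SD.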

[7] = target: T1, Amine oxidase [flavin-containing] A; assay: Inhibition of human recombinant MAOA expressed in insect cells assessed as oxidation of kynuramine substrate measured after additional substrate added after 90 mins incubation; details: 1.5 h
Mus musculus [8] = assay: Neurotoxicity in C57BL/6J mouse assessed as increase of striatal GFAP level at 25 mg/kg, sc after 72 hrs by ELISA; format: toxicity, organism-based; set-up: dose 25 mg/kg, route subcutaneous; details: in vivo
Method in brief: (§3)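 Female C57BL/6J mice aged 3–4 months, single sc dose, 0.9% saline vehicle, killed 72 h post-dose. Striatum homogenised in hot 1% SDS. GFAP or TH measured by detergent-based sandwich ELISA.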

Mus musculus [9] = assay: Neurotoxicity in C57BL/6J mouse assessed as effect on dopamine level at 25 mg/kg, sc by HPLC analysis; format: toxicity, organism-based; set-up: dose 25 mg/kg, route subcutaneous; details: in vivo
Method in brief: (§4)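 Female C57BL/6J mice aged 3–4 months, single sc dose, 0.9% saline vehicle, killed 72 h later. Striata homogenised in ice-cold 0.2 M perchloric acid with dihydroxybenzylamine internal standard. Amines measured by C18 reverse-phase HPLC with electrochemical detection, mobile phase pH 3.0.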

Mus musculus [10] = assay: Neurotoxicity in C57BL/6J mouse assessed as effect on serotonin level at 25 mg/kg, sc by HPLC analysis; format: toxicity, organism-based; set-up: dose 25 mg/kg, route subcutaneous; details: in vivo; method in brief: as §4
[11] = target: T1, Amine oxidase [flavin-containing] A; assay: Inhibition of human recombinant MAOA expressed in insect cells assessed as oxidation of kynuramine substrate at 500 uM measured after additional enzyme added after 120 mins incubation; details: 2 h; method in brief: as §2
[12] = target: T1, Amine oxidase [flavin-containing] A; assay: Uncompetitive inhibition of human recombinant MAO-A assessed as dissociation constant for enzyme-inhibitor complex by Lineweaver-Burk plot analysis; method in brief: as §1
[13] = target: T1, Amine oxidase [flavin-containing] A; assay: Inhibition of human recombinant MAOA expressed in insect cells assessed as oxidation of kynuramine substrate at 500 uM up to 90 mins; details: 1.5 h; method in brief: as §2
[14] = target: T1, Amine oxidase [flavin-containing] A; assay: Inhibition of human recombinant MAOA expressed in insect cells using kynuramine as substrate at 50 uM preincubated up to 40 mins before kynuramine substrate addition measured after 30 mins; details: 0.5 h
Method in brief: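 MAO-A preincubated at 37 °C in 0.1 M isotonic phosphate buffer pH 7.4 with inhibitor, or buffer control, for […]. Diluted 50-fold into buffer containing kynuramine, then incubated 30 min. Activity is % of control; mean ± SD, n = 3.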

[15] = target: T1, Amine oxidase [flavin-containing] A; assay: Inhibition of human recombinant MAOA expressed in insect cells assessed as oxidation of kynuramine substrate at 500 uM measured after additional substrate added after 90 mins incubation; details: 1.5 h; method in brief: as §2
Mus musculus [16] = assay: Neurotoxicity in C57BL/6J mouse assessed as reduction of striatal tyrosine hydroxylase level at 25 mg/kg, sc after 72 hrs by ELISA; format: toxicity, organism-based; set-up: dose 25 mg/kg, route subcutaneous; details: in vivo; method in brief: as §3
[17] = target: T1, Amine oxidase [flavin-containing] A; assay: Inhibition of human recombinant MAOA expressed in insect cells assessed as formation of 4-hydroxyquinoline at 500 uM preincubated for 1 hr before kynuramine substrate measured after 1 hr in presence of sodium borohydride
Method in brief: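 MAO-A preincubated 60 min at 37 °C with inhibitor, no substrate. Then 5 µL of 300 mM NaBH4 added and held 15 min at 0 °C. Dialysed overnight at 0 °C against 0.1 M isotonic phosphate buffer pH 7.4. Residual activity: 4-hydroxyquinoline formation at 310 nm with 150 µM kynuramine, 60 min, 37 °C; n = 3.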

Row | SMILES | Ki [1] | Ki [2] | Ratio IC50 (Homo sapiens) | inhibition (INH) [3] | inhibition (INH) [4] | IC50 [5] | IC50 [6] | inhibition (INH) [7] | Activity (Mus musculus [8]) | Activity (Mus musculus [9]) | Activity (Mus musculus [10]) | inhibition (INH) [11] | IC50 [12] | Ki [12] | inhibition (INH) [13] | inhibition (INH) [14] | inhibition (INH) [15] | Activity (Mus musculus [16]) | inhibition (INH) [17]
1 | c1ccc(CCN2CCCCC2)cc1 [1-PHENETHYLPIPERIDINE] | 121 µM | 3680 µM | 1 | Active | Active | 757 µM | 762 µM | – | – | – | – | – | – | – | – | – | – | – | –
2 | C1=CCN(CCCc2ccccc2)CC1 | – | – | 9.4 | – | – | 86.1 µM | 812 µM | Not Active | – | – | – | – | – | – | – | – | – | – | –
3 | C1=CCN(CCc2ccccc2)CC1 | – | – | 28.7 | – | – | 41.3 µM | 1180 µM | – | Non-toxic | Non-toxic | Non-toxic | Active | 45.4 µM | 9.2 µM | Active | Active | Active | Non-toxic | Not Active
